The results in this text go back to ChEMBL document CHEMBL1938316, “Synthesis and anti-HCV activity evaluation of anilinoquinoline derivatives” (Bioorg Med Chem Lett, 2012).

The subject of assay [1] is Hepatitis C virus. The experiment in a line: Antiviral activity against HCV infected in human Ava5 cells assessed as reduction in HCV RNA level after 3 days by qRT-PCR analysis. The format is functional, organism-based, Hepacivirus hominis. The settings on record: for EC50: Ava5, 72 h. The essentials:
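Ava5 cells (Huh7 harbouring HCV subgenomic replicon) exposed to compounds at 0.5–150 µM for 3 days. Total cellular RNA quantified by RT-qPCR with HCV-specific primers, normalised to GAPDH mRNA. EC50 is the concentration lowering HCV RNA by 50% versus 0.1% DMSO mock, from non-linear regression. Means of triplicate experiments.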
In general terms: Quantitative PCR measures a nucleic acid by following its amplification.

Assay [2] can be described thus: Selectivity index, ratio of CC50 for human Ava5 cells to IC50 for HCV replication. The format is functional. The method, boiled down: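 CC50 from MTS viability in Ava5 cells, run in parallel with replicon treatment (0.5–150 µM, 3 days, versus 0.1% DMSO mock). EC50 is 50% reduction in HCV RNA by RT-qPCR. Index calculated as CC50/EC50.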
Assay [3] relates to Internal ribosome entry site (IRES). The experiment in a line: Inhibition of HCV IRES-mediated translation by secretory alkaline phosphatase reporter gene assay. The format is nucleic-acid assay. To be noted: Hepacivirus hominis. Background: A reporter such as luciferase makes a cellular process visible.
In a further assay the test system is Hepacivirus hominis. Put plainly: Inhibition of HCV NS5B polymerase activity by luciferase reporter gene assay.
The test system of assay [4] is Hepatitis C virus. Put plainly: Antiviral activity against HCV infected in human Ava5 cells assessed as inhibition of NS5B protein expression after 4 days by Western blot analysis. The assay is classed as functional, organism-based. The settings on record: Hepacivirus hominis. The essentials:
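Ava5 cells (Huh7 carrying HCV subgenomic replicon) incubated 4 days with compound at 2.5–15 µM; 0.1% DMSO as mock. Cell lysates analysed by western blot with anti-NS5B antibody, GAPDH as loading control.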
Background: A western blot detects proteins with antibodies after separation by electrophoresis.

In assay [5] the test system is Hepatitis C virus. The experiment in a line: Antiviral activity against HCV infected in human Ava5 cells assessed as reduction in HCV RNA level at 15 uM after 3 days by qRT-PCR analysis relative to control. The format is functional, Hepacivirus hominis. On the set-up: scale not given: the % may be the effect or the level left. The method, boiled down:
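HCV replicon Ava5 cells treated 3 days at 2.5–15 µM. HCV RNA measured by RT-qPCR, normalised to GAPDH mRNA, relative to 0.1% DMSO mock. Triplicate experiments, mean ± SD.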

The subject of the next assay is Huh-7. Put plainly: Inhibition of HCV NS3/4A protease expressed in human Huh7 cells coexpressing EGFP at 15 uM after 3 days by secretory alkaline phosphatase reporter gene assay. The format is cell-based. The settings on record: Hepacivirus hominis. The essentials: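 Huh-7 cells transfected 6 h with 0.5 µg pEG(Δ4AB)SEAP-NS3/4A reporter plasmid, then treated with compound at 5, 10, 12.5 and 15 µM. Controls: 10 nM BILN 2061 (positive) and 0.1% DMSO (mock). SEAP activity in culture medium read after 3 days, expressed as % reduction versus mock. Triplicates, mean ± SD.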

SMILES strings stand for the structures. The source made the active and inactive calls. The calls are words filed in the database; no cut-off is given here.

Usually EC50 stands for the concentration that produces a half-maximal response. The inhibition is the relative decrease from the control value, in per cent.

As to `Clc1cc(Br)ccc1Nc1ccc2ccccc2n1`, the half-maximal effective concentration (EC50) with Hepatitis C virus [1] stood at 45 µM. For the same compound, the “Ratio CC50/EC50” value in assay [2] is listed as 1.

With `Cc1cc(Cl)ccc1Nc1ccc2ccccc2n1`, the EC50 in the assay on Hepatitis C virus [1] came to 12.5 µM. Further, the “Ratio CC50/EC50” value in assay [2] was 3.4.

Take `O=[N+]([O-])c1ccc(Nc2ccc3ccccc3n2)cc1`: the EC50 in the assay on Hepatitis C virus [1] amounted to 20 µM. Also, the “Ratio CC50/EC50” value in assay [2] turned out to be 2.4.

Regarding `COc1cc(Nc2ccc3ccccc3n2)cc(OC)c1`, the concentration giving a half-maximal response (EC50) in the assay with Hepatitis C virus [1] is 33 µM. The “Ratio CC50/EC50” value in assay [2] is listed as 1.

In the case of `COc1ccc(Nc2ccc3ccccc3n2)cc1`, the EC50 in the assay on Hepatitis C virus [1] is 43 µM. The “Ratio CC50/EC50” value in assay [2] was found to be 1.

For `COc1cc(Nc2ccc3ccccc3n2)cc(OC)c1OC`, in the assay on Hepatitis C virus [1], the EC50 was determined as 25 µM. In addition, the “Ratio CC50/EC50” value in assay [2] is 3.

For `N#Cc1ccc(Nc2ccc3ccccc3n2)cc1`, the EC50 in the assay with Hepatitis C virus [1] was found to be 14.3 µM. The “Ratio CC50/EC50” value in assay [2] is on record as 3.5.

`Cc1cccc(C)c1Nc1ccc2ccccc2n1`: in the assay on Hepatitis C virus [1], the EC50 was determined as 40 µM. The “Ratio CC50/EC50” value in assay [2] came to 1.

Regarding `Clc1ccc(Nc2ccc3ccccc3n2)cc1`, the EC50 in the assay on Hepatitis C virus [1] came out at 53 µM. For the same compound, the “Ratio CC50/EC50” value in assay [2] is 1.1.

For the compound `c1ccc(COc2cccc(Nc3ccc4ccccc4n3)c2)cc1`, in the assay on Hepatitis C virus [1], the EC50 came out at 15.1 µM. In addition, the “Ratio CC50/EC50” value in assay [2] amounted to 3.1.

`Cc1cc(C)cc(Nc2ccc3ccccc3n2)c1`: in the assay on Hepatitis C virus [1], the EC50 was found to be 31 µM. The “Ratio CC50/EC50” value in assay [2] was 1.

`O=[N+]([O-])c1cccc(Nc2ccc3ccccc3n2)c1`: the inhibition entry (in assay [3]; in the assay on Hepacivirus hominis) was “inactive” in each case. The EC50 in the assay with Hepatitis C virus [1] amounted to 7 µM. Moreover, the results for the Activity entry in the assay on Hepatitis C virus [1] (Hepacivirus hominis) and in the assay on Hepatitis C virus [5] were “Dose-dependent effect” and 80%, respectively. Further, the values for the inhibition entry in the assay with Hepatitis C virus [4] and in the assay with Huh-7 were “Dose-dependent effect” and 40%, respectively. For the same compound, the “Ratio CC50/EC50” value in assay [2] is 10.

Turning to `c1ccc(Nc2ccc3ccccc3n2)cc1`, in the assay on Hepatitis C virus [1], the EC50 was 23 µM. Further, the “Ratio CC50/EC50” value in assay [2] came to 1.96.

Regarding `O=[N+]([O-])c1cc(Nc2ccc3ccccc3n2)ccc1O`, the EC50 with Hepatitis C virus [1] amounted to 21.7 µM. For the same compound, the “Ratio CC50/EC50” value in assay [2] is recorded as 3.8.

As for `Cc1ccc(Nc2ccc3ccccc3n2)c(C)c1`, the EC50 in the assay with Hepatitis C virus [1] came out at 35 µM. The “Ratio CC50/EC50” value in assay [2] was 1.

`Cc1ccc(Nc2ccc3ccccc3n2)cc1`: the EC50 with Hepatitis C virus [1] worked out at 43 µM. The “Ratio CC50/EC50” value in assay [2] is recorded as 1.

`Brc1ccccc1Nc1ccc2ccccc2n1`: in the assay on Hepatitis C virus [1], the EC50 is 60 µM. The “Ratio CC50/EC50” value in assay [2] came to 1.

For `CCOC(=O)c1ccc(Nc2ccc3ccccc3n2)cc1`, the concentration giving a half-maximal response (EC50) with Hepatitis C virus [1] was determined as 50 µM. In assay [2], the “Ratio CC50/EC50” value is listed as 2.9.
